Test results: ChEMBL document CHEMBL1122685, “Identification of an acridine photoaffinity probe for trypanocidal action” (1984)

Legend:
Assay type in all cases: functional
Trypanosoma brucei [1] = assay: Compound is evaluated for trypanocidal activity against Trypanosoma brucei, by exposing the parasites directly to compound prior to injection to mice at 10 E-5 M concentration (pre) in presence of light
Method in brief: (§1)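 Compound was irradiated 1 h before contact with T. brucei EATRO 110 (5×10^6/mL in TSG, final drug concentration). After 10 min gentle rotation, the mixture was irradiated again for 10 min under a 30W fluorescent lamp at 4 cm. 5×10^5 parasites in 0.1 mL were given ip to five Swiss mice per group. Read-out was mean days survival ±SD over 30 days, with untreated controls.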

Trypanosoma brucei [2] = assay: Compound is evaluated for trypanocidal activity against Trypanosoma brucei, by exposing the parasites directly to compound prior to injection to mice at 10 E-6 M concentration in presence of light
Method in brief: (§2)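 DEAE-purified T. brucei EATRO 110 at 5×10^6/mL in TSG was mixed with drug at the final concentration by gentle rotation for 10 min. Samples were light-activated for 10 min under a 30W fluorescent lamp 4 cm above. 5×10^5 treated parasites in 0.1 mL were injected ip into Swiss mice, five per group. Survival was scored daily for 30 days and reported as mean days ±SD, with untreated controls.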

Trypanosoma brucei [3] = assay: Compound is evaluated for trypanocidal activity against Trypanosoma brucei, by exposing the parasites directly to compound prior to injection to mice at 10 E-4 M concentration in dark conditions
Method in brief: (§3)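 T. brucei EATRO 110 was separated from blood on DEAE-cellulose and washed in Tris-saline-glucose (TSG). Parasites at 5×10^6/mL in TSG were gently rotated 10 min with drug at the final concentration, kept dark under a red safelight until injection. Swiss mice, five per group, received 5×10^5 parasites ip in 0.1 mL. Read-out was mean days survival ±SD over 30 days, against untreated-parasite controls.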

Trypanosoma brucei [4] = assay: Compound is evaluated for trypanocidal activity against Trypanosoma brucei, by exposing the parasites directly to compound prior to injection to mice at 10 E-4 M concentration in presence of light; method in brief: as §2
Trypanosoma brucei [5] = assay: Compound is evaluated for trypanocidal activity against Trypanosoma brucei, by exposing the parasites directly to compound prior to injection to mice at 10 E-6 M concentration in dark conditions; method in brief: as §3
Trypanosoma brucei [6] = assay: Compound is evaluated for trypanocidal activity against Trypanosoma brucei, by exposing the parasites directly to compound prior to injection to mice at 10 E-5 M concentration in presence of light; method in brief: as §2
Trypanosoma brucei [7] = assay: Compound is evaluated for trypanocidal activity against Trypanosoma brucei, by exposing the parasites directly to compound prior to injection to mice at 10 E-5 M concentration in dark conditions; method in brief: as §3
Trypanosoma brucei [8] = assay: Compound is evaluated for trypanocidal activity against Trypanosoma brucei, by exposing the parasites directly to compound prior to injection to mice at 10 E-5 M concentration (pre) in dark conditions
Method in brief: (§4)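 Drug was preirradiated 1 h with visible light, then added at the final concentration to T. brucei EATRO 110 (5×10^6/mL in TSG) and rotated 10 min. The parasites were then kept dark with a red safelight. Swiss mice, five per group, were injected ip with 0.1 mL holding 5×10^5 parasites. Mean days survival ±SD was scored over 30 days against untreated-parasite controls.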

Trypanosoma brucei [9] = assay: Compound is evaluated for trypanocidal activity against Trypanosoma brucei, by exposing the parasites directly to compound prior to injection to mice at 10 E-5 M concentration in presence of lightin; method in brief: as §2
Trypanosoma brucei [10] = assay: Compound is evaluated for trypanocidal activity against Trypanosoma brucei, by exposing the parasites directly to compound prior to injection to mice at 10 E-7 M concentration in dark conditions; method in brief: as §3
Trypanosoma brucei [11] = assay: Compound is evaluated for trypanocidal activity against Trypanosoma brucei, by exposing the parasites directly to compound prior to injection to mice at 10 E-7 M concentration in presence of light; method in brief: as §2
Trypanosoma brucei [12] = assay: Compound is evaluated for trypanocidal activity against Trypanosoma brucei, by exposing the parasites directly to compound prior to injection to mice at 10 E-6 M concentration (pre) in presence of light.; method in brief: as §1
Trypanosoma brucei [13] = assay: Compound is evaluated for trypanocidal activity against Trypanosoma brucei, by exposing the parasites directly to compound prior to injection to mice at 10 E-6 M concentration (pre) in dark conditions; method in brief: as §4
Trypanosoma brucei [14] = assay: Trypanocidal activity against Trypanosoma brucei, exposure of parasites to compound prior to injection into mice at 10 e-5 M concentration in dark conditions; method in brief: as §3
Trypanosoma brucei [15] = assay: Compound is evaluated for trypanocidal activity against Trypanosoma brucei, by exposing the parasites directly to compound prior to injection to mice at 10 e-7 M concentration in dark; method in brief: as §3
Trypanosoma brucei [16] = assay: Trypanocidal activity against Trypanosoma brucei, exposure of parasites to compound prior to injection into mice at 10 e-6 M concentration in dark conditions; method in brief: as §3

Row | SMILES | Activity (Trypanosoma brucei [1]) | Activity (Trypanosoma brucei [2]) | Activity (Trypanosoma brucei [3]) | Activity (Trypanosoma brucei [4]) | Activity (Trypanosoma brucei [5]) | Activity (Trypanosoma brucei [6]) | Activity (Trypanosoma brucei [7]) | Activity (Trypanosoma brucei [8]) | Activity (Trypanosoma brucei [9]) | Activity (Trypanosoma brucei [10]) | Activity (Trypanosoma brucei [11]) | Activity (Trypanosoma brucei [12]) | Activity (Trypanosoma brucei [13]) | Activity (Trypanosoma brucei [14]) | Activity (Trypanosoma brucei [15]) | Activity (Trypanosoma brucei [16])
1 | Nc1ccc2cc3ccccc3nc2c1 | 30 | 5.7 | 6.9 | 30 | 4.9 | 30 | 6.6 | 6.7 | – | – | – | – | – | – | – | –
2 | Nc1ccc2cc3ccc(N)cc3nc2c1 [PROFLAVINE] | – | 30 | 30 | 30 | 5.5 | – | 12 | – | 30 | 6.3 | 8.1 | 20.6 | 7.2 | – | – | –
3 | N=C(N)c1ccc(/N=N/Nc2ccc(C(=N)N)cc2)cc1 [DIMINAZENE] | – | – | – | – | – | – | – | – | – | – | – | – | – | 19.2 | 5 | 10.8
